Test results reported in ChEMBL document CHEMBL1137788, “Potential neuroprotective drugs in cerebral ischemia: new saturated and polyunsaturated lipids coupled to hydrophilic moieties: synthesis and biological activity” (J Med Chem, 2009).
pEC50: −log10 of the molar value. Activity calls are given as the source filed them. The calls are words filed in the database; no cut-off is given here.

Assays:
[1] = test system: HT-22; assay: Neuroprotective effect against iodoacetic acid-induced ischemia in mouse HT22 cells treated simultaneously with iodoacetic acid for 2 hrs followed by incubation in fresh medium containing drug alone for 20 hrs measured after 4 hrs by MTT assay; assay type: functional, cell-based
Procedure, shortened: (§1)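 HT22 cells were seeded at 5 × 10³ per well and moved next day to DMEM with 7.5% dialyzed FCS. They were exposed to 20 μM iodoacetic acid plus graded compound doses for 2 h, then given fresh IAA-free medium containing compound for 20 h. MTT was added for 4 h at 37 °C and absorbance read at 570 nm.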

[2] = test system: HT-22; assay: Activation of ERK phosphorylation in mouse HT22 cells at 10 uM treated simultaneously with iodoacetic acid for 2 hrs followed by 2 hrs of recovery in presence of drug alone by immunoblot analysis; assay type: cell-based
Procedure, shortened: (§2)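 HT22 cells, plated at the same density as for the death assays, were given 10 μM compound with or without 20 μM IAA for 2 h, then allowed 2 h of recovery with compound present. Cells were washed in PBS and lysed in SDS sample buffer with Na3VO4 and PMSF. Lysates were run on 10% gels and immunoblotted for phospho and total ERK, JNK, p38, c-Jun and MAPKAPK2.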

[3] = Cytotoxicity against mouse HT22 cells at 10 uM after 24 hrs by MTT assay; assay type: cell-based; conditions: ht-22, 24 h
Procedure, shortened: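 HT22 cells grown in DMEM with 10% FCS were seeded at 5 × 10³ cells per well. The medium was switched to DMEM with 7.5% dialyzed FCS and cells were exposed to 10 μM compound alone. Viability was read after 24 h by MTT (2.5 μg/mL, 4 h at 37 °C, solubilized in DMF/SDS pH 4.7) at 570 nm.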

[4] = test system: HT-22; assay: Neuroprotective effect against glutamate-induced neuronal cell death in mouse HT22 cells assessed as cell survival at 1 to 10 uM treated simultaneously with glutamate after 24 hrs by MTT assay; assay type: functional
Procedure, shortened: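 Mouse HT22 hippocampal cells grown in DMEM/10% FCS, seeded 5 × 10³ cells/well. Next day medium changed to DMEM with 7.5% dialyzed FCS and cells given analogue doses together with 5 mM glutamate for 24 h. Medium then replaced with 2.5 μg/mL MTT for 4 h at 37 °C and solubilized in 50% DMF/20% SDS (pH 4.7). A570 read next day. Maximal % survival at best dose reported.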

[5] = test system: HT-22; assay: Neuroprotective effect against iodoacetic acid-induced ischemia in mouse HT22 cells assessed as cell survival at 1 to 10 uM treated simultaneously with iodoacetic acid for 2 hrs followed by incubation in fresh medium containing drug alone for 20 hrs measured after 4 hrs by MTT assay; assay type: functional; procedure, shortened: as §1
[6] = target: T1, MAP kinase p38 (Mus musculus) (UniProt P47811+O08911+Q9WUI1+Q9Z1B7); assay: Inhibition of p38 MAPK activation in mouse HT22 cells at 10 uM treated simultaneously with iodoacetic acid for 2 hrs followed by 2 hrs of recovery in presence of drug alone by immunoblot analysis; assay type: cell-based; conditions: HT-22; procedure, shortened: as §2
[7] = test system: HT-22; assay: Inhibition of JNK activation in mouse HT22 cells at 10 uM treated simultaneously with iodoacetic acid for 2 hrs followed by 2 hrs of recovery in presence of drug alone by immunoblot analysis; assay type: cell-based; procedure, shortened: as §2
[8] = test system: HT-22; assay: Inhibition of JNK activation in mouse HT22 cells assessed as c-jun phosphorylation at 10 uM treated simultaneously with iodoacetic acid for 2 hrs followed by 2 hrs of recovery in presence of drug alone by immunoblot analysis; assay type: cell-based; procedure, shortened: as §2
[9] = target: T1, MAP kinase p38 (Mus musculus); assay: Inhibition of p38 MAPK activation in mouse HT22 cells assessed as MAPKAPK2 phosphorylation at 10 uM treated simultaneously with iodoacetic acid for 2 hrs followed by 2 hrs of recovery in presence of drug alone by immunoblot analysis; assay type: cell-based; conditions: HT-22; procedure, shortened: as §2
[10] = test system: Brain; assay: Neuroprotective effect against glutamate-induced injury in rat brain slices at 10 uM treated 1 hr prior to and during glutamate challenge by 2, 3, 5-triphenyl tetrazolium chloride staining method; assay type: functional, tissue-based
Procedure, shortened: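 Rat cortical slices were cultured with compound for 1 h before and during injury with 1 mM glutamate. Slice viability was assessed by TTC staining, n=6, mean ± SD.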

Compound	pEC50 [1]	Activity [2]	Activity [3]	%max [4]	%max [5]	Activity [6]	Activity [7]	Activity [8]	Activity [9]	Activity [10]
CCCCCCCCCCCCCCCCCC(=O)NCCCCCC(=O)OCC(O)C1OC(=O)C(OCc2ccccc2)=C1OCc1ccccc1 (stereo not drawn)	5.60	inactive	48%	19%	68%	–	–	–	–	–
CCOC(=O)C(CO)NC(=O)[C@@]1(C)CCC[C@@]2(C)C1CC=C1C=C(C(C)C)CC[C@H]12 (stereo partly drawn)	5.98	inactive	25%	55%	85%	Active	Active	Active	Active	–
CCCCC/C=C\C/C=C\CCCCCCCC(=O)NCCCCCC(=O)OCC(O)C1OC(=O)C(O)=C1O (stereo not drawn)	5.19	inactive	19%	32%	55%	–	–	–	–	–
CCCCCCCCCCCCCCCCCC(=O)NCCCCCC(=O)OCC(O)C1OC(=O)C(O)=C1O (stereo not drawn)	5.74	inactive	40%	65%	92%	–	–	–	–	–
CCCCC/C=C/C/C=C/CCCCCCCC(=O)NC(C(=O)OCC)c1nnn[nH]1 (stereo not drawn)	4.95	inactive	4%	8%	41%	–	–	–	–	–
CCCCC/C=C/C/C=C/CCCCCCCC(=O)NCCCCCC(=O)OCC(O)C1OC(=O)C(OCc2ccccc2)=C1OCc1ccccc1 (stereo not drawn)	5.09	inactive	7%	13%	59%	–	–	–	–	–
CCOC(=O)C(CO)NC(=O)C=C(C)/C=C/C=C(C)/C=C/C1=C(C)CCCC1(C)C (stereo not drawn)	4.94	inactive	15%	14%	45%	–	–	–	–	–
CC1=CC(=O)CC(C)(C)C1(O)/C=C/C(C)=C/C(=O)NC(CO)C(=O)O (stereo not drawn)	5.57	inactive	40%	14%	70%	–	–	–	–	–
CC1=C(/C=C/C(C)=C/C=C/C(C)=C/C(=O)NC(CO)C(=O)O)C(C)(C)CCC1 (stereo not drawn)	5.39	inactive	20%	16%	63%	–	–	–	–	–
CCCCCCCCCCCCCCCCCC(=O)NC(CO)C(=O)O (stereo not drawn)	5.49	inactive	28%	16%	65%	–	–	–	–	Active
CCCCCCCCCCCCCCCCCC(=O)NC(CO)C(=O)OCC (stereo not drawn)	5.01	inactive	53%	16%	56%	–	–	–	–	–
CCCCCCCCCCCCCCCCCC(=O)NC(CO)P(=O)(O)O (stereo not drawn)	5.68	inactive	50%	20%	74%	–	–	–	–	–
CC(C)C1=CC2=CCC3[C@](C)(CCC[C@]3(C)C(=O)NC(CO)C(=O)O)[C@@H]2CC1 (stereo partly drawn)	–	inactive	26%	10%	27%	–	–	–	–	–
CCCCCCCCCCCCCCCCCC(=O)NC(CO)P(=O)(OC)OC (stereo not drawn)	5.39	inactive	11%	17%	64%	–	–	–	–	–
O=c1c(O)c(-c2ccc(O)c(O)c2)oc2cc(O)ccc12 [FISETIN]	5.55	inactive	15%	–	95%	–	–	–	–	–
CCOC(=O)C(CO)NC(=O)/C=C(C)/C=C/C1(O)C(C)=CC(=O)CC1(C)C (stereo not drawn)	4.87	inactive	1%	21%	39%	–	–	–	–	–
